Measured values published in ChEMBL document CHEMBL1157373, “Dual targeting of DNA gyrase and topoisomerase IV: target interactions of heteroaryl isothiazolones in Staphylococcus aureus” (Antimicrob Agents Chemother, 2007).
≈ marks a conversion by molar mass, not a printed value.

How the values were obtained:
Staphylococcus aureus [1] = assay: Antibacterial activity against Staphylococcus aureus BSA643 isolate with gyrA Ser84Leu and grlA Ser80Tyr, Glu84Gly mutant assessed as doubling time of bacterial growth at 1 ug/ml; type: functional
Outline: (§1)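 Overnight cultures in MH or Mueller-Hinton II medium at 37°C with aeration were diluted to OD625 of about 0.05. Turbidity was read every 30 min over the first 7 h. Doubling time was estimated from log OD625 versus time growth curves.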

Staphylococcus aureus [2] = assay: Antibacterial activity against Staphylococcus aureus ATCC 29213 assessed as doubling time of bacterial growth at 1 ug/ml; type: functional; outline: as §1
Staphylococcus aureus [3] = assay: Antibacterial activity against Staphylococcus aureus BSA643 isolate with gyrA Ser84Leu and grlA Ser80Tyr, Glu84Gly mutant after 24 hrs by broth microdilution method; type: functional
Staphylococcus aureus [4] = assay: Antibacterial activity against Staphylococcus aureus ATCC 700699 isolate with gyrA Ser84Leu, Glu409Lys and grlA Ser80Phe mutant assessed as doubling time of bacterial growth at 1 ug/ml; type: functional; outline: as §1
Staphylococcus aureus [5] = assay: Antibacterial activity against Staphylococcus aureus ACH-0192 isolate with gyrA Ser84Leu and grlA Ser80Phe, Ala116Val mutant assessed as doubling time of bacterial growth at 1 ug/ml; type: functional; outline: as §1
Staphylococcus aureus [6] = assay: Antibacterial activity against Staphylococcus aureus NY2746 isolate with gyrA Ser84Leu and grlA Ser80Phe mutant after 24 hrs by broth microdilution method; type: functional
Staphylococcus aureus [7] = assay: Antibacterial activity against Staphylococcus aureus ACH-0204 isolate with gyrA Ser84Leu mutant after 24 hrs by broth microdilution method; type: functional
Outline: (§2)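 Broth microdilution per CLSI guidelines. MIC taken as the lowest concentration preventing visible growth at 24 h. Each MIC determined at least twice.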

Staphylococcus aureus [8] = assay: Antibacterial activity against Staphylococcus aureus ACH-0126 isolate with gyrA Ser84Leu and grlA Ser80Phe mutant assessed as doubling time of bacterial growth at 1 ug/ml; type: functional; outline: as §1
Staphylococcus aureus [9] = assay: Antibacterial activity against Staphylococcus aureus ATCC 33591 isolate after 24 hrs by broth microdilution method; type: functional; details: ATCC 33591, 24 h; outline: as §2
Staphylococcus aureus [10] = assay: Antibacterial activity against Staphylococcus aureus ACH-0210 isolate with gyrA Ser84Leu and grlA Ser80Phe mutant after 24 hrs by broth microdilution method; type: functional
Staphylococcus aureus [11] = assay: Antibacterial activity against Staphylococcus aureus ACH-0192 isolate with gyrA Ser84Leu and grlA Ser80Phe, Ala116Val mutant after 24 hrs by broth microdilution method; type: functional
Staphylococcus aureus [12] = assay: Antibacterial activity against Staphylococcus aureus ACH-0201 isolate with gyrA Ser84Leu, Glu88Val and grlA Ser80Phe, Ala116Val mutant after 24 hrs by broth microdilution method; type: functional
Staphylococcus aureus [13] = assay: Antibacterial activity against Staphylococcus aureus ACH-0186 isolate with gyrA Ser84Leu and grlA Ser80Phe mutant assessed as doubling time of bacterial growth at 1 ug/ml; type: functional; outline: as §1
[14] = Inhibition of Staphylococcus aureus […] topoisomerase 4 grlA S80F mutant decatenation activity assessed as unlinking of DNA microcircles from kinetoplast DNA
Outline: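 Recombinant S. aureus GrlA (Ser80Phe) and GrlB were mixed 1:1 molar on ice for 10 min. kDNA (0.1 μg) with 2 U enzyme, 30 min at 37°C, in 1 mM ATP, 5 mM MgCl2, 250 mM K-glutamate, 50 mM Tris pH 7.5. Reactions stopped with EDTA, run on 1% agarose-TBE and ethidium-stained, minicircles quantitated. IC50 by nonlinear regression.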

Staphylococcus aureus [15] = assay: Antibacterial activity against Staphylococcus aureus ATCC 29213 after 24 hrs by broth microdilution method; type: functional; details: ATCC 29213, 24 h; outline: as §2
Staphylococcus aureus [16] = assay: Antibacterial activity against Staphylococcus aureus ACH-0203 isolate with gyrA Ser84Leu and grlA Ser80Phe, Ala116Val mutant assessed as doubling time of bacterial growth at 1 ug/ml; type: functional; outline: as §1
Staphylococcus aureus [17] = assay: (§3) Antibacterial activity against Staphylococcus aureus ACH-0129 isolate with gyrA Ser84Leu, Glu88Val and grlA Ser80Phe, Ala116Val mutant after 24 hrs by broth microdilution method; type: functional
Staphylococcus aureus [18] = assay: Antibacterial activity against Staphylococcus aureus BSA678 isolate with gyrA Ser84Leu, Ser85Pro and grlA Ser80Phe, Glu84Lys mutant after 24 hrs by broth microdilution method
Staphylococcus aureus [19] = assay: Antibacterial activity against Staphylococcus aureus ACH-0126 isolate with gyrA Ser84Leu and grlA Ser80Phe mutant after 24 hrs by broth microdilution method; type: functional
Staphylococcus aureus [20] = assay: Antibacterial activity against Staphylococcus aureus ACH-0231 isolate with gyrA Ser84Leu, Glu88Lys and grlA Ser80Tyr, Glu84Gly mutant assessed as doubling time of bacterial growth at 1 ug/ml; type: functional; outline: as §1
[21] = Inhibition of Staphylococcus aureus wild-type topoisomerase 4 decatenation activity assessed as unlinking of DNA microcircles from kinetoplast DNA
Outline: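 S. aureus topo IV reconstituted from His-purified recombinant GrlA and GrlB (E. coli BL21(DE3)pLysS expression), mixed 1:1 molar on ice 10 min. 0.1 μg catenated kDNA with 2 U enzyme, 30 min at 37°C in 1 mM ATP, 5 mM DTT, 5 mM MgCl2, 50 μg/ml BSA, 50 mM Tris-HCl pH 7.5, 250 mM potassium glutamate. Products on 1% agarose gel, ethidium-stained, quantitated; IC50 by nonlinear regression.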

Staphylococcus aureus [22] = assay: Antibacterial activity against Staphylococcus aureus ACH-0231 isolate with gyrA Ser84Leu, Glu88Lys and grlA Ser80Tyr, Glu84Gly mutant after 24 hrs by broth microdilution method; type: functional
Staphylococcus aureus [23] = assay: Antibacterial activity against Staphylococcus aureus ACH-0221 isolate with gyrA Ser84Leu mutant after 24 hrs by broth microdilution method; type: functional; outline: as §2
Staphylococcus aureus [24] = assay: Antibacterial activity against Staphylococcus aureus BSA678 isolate with gyrA Ser84Leu, Ser85Pro and grlA Ser80Phe, Glu84Lys mutant assessed as doubling time of bacterial growth at 1 ug/ml
Staphylococcus aureus [25] = assay: Antibacterial activity against Staphylococcus aureus ACH-0141 isolate with gyrA Ser84Leu, Glu88Val and grlA Ser80Phe, Ala116Val mutant assessed as doubling time of bacterial growth at 1 ug/ml; type: functional; outline: as §1
Staphylococcus aureus [26] = assay: Antibacterial activity against Staphylococcus aureus ATCC 700699 isolate with gyrA Ser84Leu, Glu409Lys and grlA Ser80Phe mutant after 24 hrs by broth microdilution method; type: functional; details: ATCC 700699, 24 h
Staphylococcus aureus [27] = assay: Antibacterial activity against Staphylococcus aureus NY2746 isolate with gyrA Ser84Leu and grlA Ser80Phe mutant assessed as doubling time of bacterial growth at 1 ug/ml; type: functional; outline: as §1
Staphylococcus aureus [28] = assay: Antibacterial activity against Staphylococcus aureus ACH-0129 isolate with gyrA Ser84Leu, Glu88Val and grlA Ser80Phe, Ala116Val mutant assessed as doubling time of bacterial growth at 1 ug/ml; type: functional; outline: as §1
Staphylococcus aureus [29] = assay: as §3; type: functional; remark: listed apart in the source
Staphylococcus aureus [30] = assay: Antibacterial activity against Staphylococcus aureus ACH-0130 isolate with gyrA Ser84Leu, Glu88Val and grlA Ser80Phe, Ala116Val mutant assessed as doubling time of bacterial growth at 1 ug/ml; type: functional; outline: as §1
Staphylococcus aureus [31] = assay: Antibacterial activity against Staphylococcus aureus ACH-0216 isolate with grlA Ser80Phe mutant after 24 hrs by broth microdilution method; type: functional; outline: as §2
Staphylococcus aureus [32] = assay: Antibacterial activity against Staphylococcus aureus ACH-0218 isolate with grlA Glu84Lys mutant after 24 hrs by broth microdilution method; type: functional; outline: as §2
Staphylococcus aureus [33] = assay: Antibacterial activity against Staphylococcus aureus ACH-0141 isolate with gyrA Ser84Leu, Glu88Val and grlA Ser80Phe, Ala116Val mutant after 24 hrs by broth microdilution method; type: functional
Staphylococcus aureus [34] = assay: Antibacterial activity against Staphylococcus aureus ACH-0201 isolate with gyrA Ser84Leu, Glu88Val and grlA Ser80Phe, Ala116Val mutant assessed as doubling time of bacterial growth at 1 ug/ml; type: functional; outline: as §1
Staphylococcus aureus [35] = assay: Antibacterial activity against Staphylococcus aureus ACH-0203 isolate with gyrA Ser84Leu and grlA Ser80Phe, Ala116Val mutant after 24 hrs by broth microdilution method; type: functional; outline: as §2
Staphylococcus aureus [36] = assay: Antibacterial activity against Staphylococcus aureus ACH-0186 isolate with gyrA Ser84Leu and grlA Ser80Phe, Ala116Val mutant after 24 hrs by broth microdilution method; type: functional
DNA gyrase subunit A = DNA gyrase subunit A (Staphylococcus aureus, UniProt P20831, S84L); assay: Inhibition of Staphylococcus aureus DNA gyrase gyrA S84L mutant supercoiling activity assessed as effect on conversion of relaxed pBR322 DNA to supercoiled form
Staphylococcus aureus [37] = assay: Antibacterial activity against Staphylococcus aureus ACH-0206 isolate with gyrA Ser84Leu mutant after 24 hrs by broth microdilution method; type: functional; outline: as §2

Row | SMILES | MIC (Staphylococcus aureus [3]) [µg/mL] | MIC (Staphylococcus aureus [6]) [µg/mL] | MIC (Staphylococcus aureus [7]) [µg/mL] | MIC (Staphylococcus aureus [9]) [µg/mL] | MIC (Staphylococcus aureus [10]) [µg/mL] | MIC (Staphylococcus aureus [11]) [µg/mL] | MIC (Staphylococcus aureus [12]) [µg/mL] | IC50 [14] [µM] | MIC (Staphylococcus aureus [15]) [µg/mL] | MIC (Staphylococcus aureus [18]) [µg/mL] | MIC (Staphylococcus aureus [19]) [µg/mL] | IC50 [21] [µM] | MIC (Staphylococcus aureus [22]) [µg/mL] | MIC (Staphylococcus aureus [23]) [µg/mL] | MIC (Staphylococcus aureus [26]) [µg/mL] | MIC (Staphylococcus aureus [29]) [µg/mL] | MIC (Staphylococcus aureus [31]) [µg/mL] | MIC (Staphylococcus aureus [32]) [µg/mL] | MIC (Staphylococcus aureus [33]) [µg/mL] | MIC (Staphylococcus aureus [35]) [µg/mL] | also measured
1 | COc1c(-c2ccnc(C)c2)c(F)cc2c(=O)c3c(=O)[nH]sc3n(C3CC3)c12 | 0.125 (≈ 0.315 µM) | 0.25 (≈ 0.629 µM) | 0.016 (≈ 0.0403 µM) | 0.004 (≈ 0.0101 µM) | 0.125 (≈ 0.315 µM) | 0.5 (≈ 1.26 µM) | 2 (≈ 5.03 µM) | 15.8 | 0.004 (≈ 0.0101 µM) | 0.5 (≈ 1.26 µM) | 0.125 (≈ 0.315 µM) | 1 | 2 (≈ 5.03 µM) | 0.03 (≈ 0.0755 µM) | 0.25 (≈ 0.629 µM) | 0.5 (≈ 1.26 µM) | 0.008 (≈ 0.0201 µM) | 0.008 (≈ 0.0201 µM) | 2 (≈ 5.03 µM) | 1 (≈ 2.52 µM) | Time (Staphylococcus aureus [1]): 38 min; Time (Staphylococcus aureus [2]): 30 min; Time (Staphylococcus aureus [4]): 39 min; Time (Staphylococcus aureus [5]): 121 min; Time (Staphylococcus aureus [8]): 34 min; Time (Staphylococcus aureus [13]): 34 min; Time (Staphylococcus aureus [16]): 338 min; MIC (Staphylococcus aureus [17]): 0.5 µg/mL (≈ 1.26 µM); Time (Staphylococcus aureus [20]): 35 min; Time (Staphylococcus aureus [24]): 42 min; Time (Staphylococcus aureus [25]): 340 min; Time (Staphylococcus aureus [27]): 33 min; Time (Staphylococcus aureus [28]): 40 min; Time (Staphylococcus aureus [30]): 52 min; Time (Staphylococcus aureus [34]): 180 min; MIC (Staphylococcus aureus [36]): 0.5 µg/mL (≈ 1.26 µM); IC50 (DNA gyrase subunit A): 52.3 µM; MIC (Staphylococcus aureus [37]): 0.015 µg/mL (≈ 0.0377 µM)
2 | CO/N=C1\CN(c2nc3c(cc2F)c(=O)c(C(=O)O)cn3C2CC2)CC1CN (stereo not given) [GEMIFLOXACIN] | 32 (≈ 82.2 µM) | 32 (≈ 82.2 µM) | 0.125 (≈ 0.321 µM) | 0.06 (≈ 0.154 µM) | 4 (≈ 10.3 µM) | 8 (≈ 20.5 µM) | 8 (≈ 20.5 µM) | 9.8 | 0.03 (≈ 0.077 µM) | 64 (≈ 164 µM) | 4 (≈ 10.3 µM) | 0.4 | > 64 | 0.5 (≈ 1.28 µM) | 4 (≈ 10.3 µM) | 8 (≈ 20.5 µM) | 0.125 (≈ 0.321 µM) | 0.125 (≈ 0.321 µM) | 4 (≈ 10.3 µM) | 32 (≈ 82.2 µM) | MIC (Staphylococcus aureus [36]): 4 µg/mL (≈ 10.3 µM); IC50 (DNA gyrase subunit A): > 300 µM; MIC (Staphylococcus aureus [37]): 0.125 µg/mL (≈ 0.321 µM)
3 | COc1c(-c2cc(C)nc(C)c2)c(F)cc2c(=O)c3c(=O)[nH]sc3n(C3CC3)c12 | 0.125 (≈ 0.304 µM) | 0.25 (≈ 0.608 µM) | 0.016 (≈ 0.0389 µM) | 0.004 (≈ 0.00972 µM) | 0.125 (≈ 0.304 µM) | 1 (≈ 2.43 µM) | 1 (≈ 2.43 µM) | 9.3 | 0.004 (≈ 0.00972 µM) | 0.5 (≈ 1.22 µM) | 0.125 (≈ 0.304 µM) | 0.8 | 1 (≈ 2.43 µM) | 0.03 (≈ 0.0729 µM) | 0.125 (≈ 0.304 µM) | 0.5 (≈ 1.22 µM) | 0.008 (≈ 0.0194 µM) | 0.004 (≈ 0.00972 µM) | 2 (≈ 4.86 µM) | 1 (≈ 2.43 µM) | MIC (Staphylococcus aureus [17]): 0.5 µg/mL (≈ 1.22 µM); MIC (Staphylococcus aureus [36]): 0.25 µg/mL (≈ 0.608 µM); IC50 (DNA gyrase subunit A): 21.5 µM; MIC (Staphylococcus aureus [37]): 0.015 µg/mL (≈ 0.0365 µM)
